Data as given in ChEMBL document CHEMBL5338743, “Identification of a Selective SCoR2 Inhibitor That Protects Against Acute Kidney Injury” (J Med Chem, 2023).
Active and inactive are the calls of the source. The rule behind the calls is not given here.

Assays:
[1] = molecular target: T1, Aldo-keto reductase family 1 member B1 (Homo sapiens, UniProt P15121); test: Inhibition of C-terminal 6His-tagged human recombinant AKR1B1 expressed in Escherichia coli BL21-CodonPlus competent cells using methyl glyoxylate as substrate incubated for 2 mins in presence of NADPH
Summary of the method: (§1)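 Purified enzyme at 200 nM (SCoR2 with 100 μM SNO-CoA; AKR1B1 with 100 μM methylglyoxylate) in 50 mM phosphate pH 7.0 with serial inhibitor dilutions; started with 100 μM NADPH, 2 min. Rate from 340 nm decrease, normalized to 20 nM protein activity; IC50 fitted, n=3. Selectivity taken as AKR1B1/SCoR2 IC50 ratio.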

Homo sapiens = species on record: Homo sapiens; test: Selectivity index, ratio of IC50 for inhibition of human recombinant AKR1B1 expressed in Escherichia coli BL21-CodonPlus competent cells to IC50 for inhibition of human recombinant SCoR2 expressed in Escherichia coli BL21-CodonPlus competent cells; summary of the method: as §1
[2] = molecular target: T2, Aldo-keto reductase family 1 member A1 (Homo sapiens, UniProt P14550); test: Inhibition of C-terminal 6His-tagged human recombinant SCoR2 AKR1A1 expressed in Escherichia coli BL21-CodonPlus competent cells using SNO-CoA as substrate incubated for 2 mins in presence of NADPH; summary of the method: as §1
T2 sequence (P14550 whole entry): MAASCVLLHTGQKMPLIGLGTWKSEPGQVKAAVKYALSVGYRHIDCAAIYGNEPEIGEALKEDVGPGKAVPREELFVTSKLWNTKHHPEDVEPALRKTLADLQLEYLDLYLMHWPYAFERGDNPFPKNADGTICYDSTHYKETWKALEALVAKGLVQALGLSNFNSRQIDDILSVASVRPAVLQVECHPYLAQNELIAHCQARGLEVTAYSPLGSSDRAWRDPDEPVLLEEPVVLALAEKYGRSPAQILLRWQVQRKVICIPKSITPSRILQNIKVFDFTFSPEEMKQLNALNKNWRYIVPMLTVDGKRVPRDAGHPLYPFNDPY

Mus musculus [3] = test: Protection against ischemia/reperfusion induced acute kidney injury in mouse assessed as reduction in serum creatinine level at 20 mg/kg, ip pretreated for 18 hrs followed by kidney injury surgery and measured after 24 hrs; assay type: functional, organism-based; conditions: time 42.0 hrs
Summary of the method: (§2)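 Male mice (9–11 weeks, 25–28 g) given i.p. dose 18 h before ischemia–reperfusion AKI surgery under isoflurane; serum taken 24 h after reperfusion. Creatinine and BUN measured by a clinical laboratory; DMSO-treated controls.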

[4] = In vivo inhibition of SCoR2 in mouse assessed as reduction in SNO-CoA metabolic activity in kidneys at 20 mg/kg body weight, ip administered as single dose into lower right quadrant of abdomen measured after 18 hrs relative to control; assay type: functional
Summary of the method: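 Single i.p. injection into the mouse abdomen, DMSO vehicle; organs collected 18 h later. Tissues homogenized in 50 mM phosphate pH 7.0, 150 mM NaCl, EDTA/DTPA, then clarified; lysate started reactions with 200 μM SNO-CoA and 100 μM NADPH, 2 min, NADPH loss monitored, in triplicate. Compared with vehicle and SCoR2−/− kidneys.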

Mus musculus [5] = test: In vivo inhibition of SCoR2 in ischemia/reperfusion induced acute kidney injury mouse model assessed as reduction in SNO-CoA metabolic activity in kidneys at 125 mg/kg, ip administered for 3 to 12 weeks; assay type: functional, organism-based; conditions: time 3-12 weeks
Mus musculus [6] = test: Protection against ischemia/reperfusion induced acute kidney injury in mouse assessed as reduction in blood urea nitrogen level at 125 mg/kg, ip administered for 3 to 12 weeks; assay type: functional, organism-based; conditions: time 3-12 weeks
Mus musculus [7] = test: Protection against ischemia/reperfusion induced acute kidney injury in mouse assessed as reduction in serum creatinine level at 125 mg/kg, ip administered for 3 to 12 weeks; assay type: functional, organism-based; conditions: time 3-12 weeks
Mus musculus [8] = test: Protection against ischemia/reperfusion induced acute kidney injury in mouse assessed as reduction in blood urea nitrogen level at 20 mg/kg, ip pretreated for 18 hrs followed by kidney injury surgery and measured after 24 hrs; assay type: functional, organism-based; conditions: time 42.0 hrs; summary of the method: as §2
[9] = molecular target: T1, Aldo-keto reductase family 1 member B1; test: Inhibition of C-terminal 6His-tagged human recombinant AKR1B1 expressed in Escherichia coli BL21-CodonPlus competent cells using DL-glyceraldehyde as substrate
Summary of the method: (§3)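 Recombinant human His-tagged enzyme (20 nM) with 3 mM DL-glyceraldehyde in 50 mM phosphate pH 7.0, varying inhibitor from DMSO stocks; started with 100 μM NADPH, 2 min. NADPH consumption followed spectrophotometrically, slope used to fit IC50.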

Mus musculus [10] = test: In vivo inhibition of SCoR2 in ischemia/reperfusion induced acute kidney injury mouse model assessed as reduction in SNO-CoA metabolic activity in kidneys at 20 mg/kg, ip pretreated for 18 hrs followed by kidney injury surgery and measured after 24 hrs; assay type: functional, organism-based; conditions: time 42.0 hrs
Summary of the method: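 Male mice (9–11 weeks, 25–28 g) dosed i.p. 18 h before renal ischemia–reperfusion surgery under isoflurane; kidneys taken 24 h after reperfusion. Kidney lysate SNO-CoA reductase activity measured with 200 μM SNO-CoA, 100 μM NADPH, 2 min, triplicate assays; DMSO-treated controls.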

[11] = molecular target: T2, Aldo-keto reductase family 1 member A1; test: Inhibition of C-terminal 6His-tagged human recombinant SCoR2 AKR1A1 expressed in Escherichia coli BL21-CodonPlus competent cells using DL-glyceraldehyde as substrate; summary of the method: as §3
[12] = compound: O=C1NC(=O)C2(N1)c1ccccc1-c1ccc(C3CC3)cc12; test: Uncompetitive inhibition of C-terminal 6His-tagged human recombinant SCoR2 AKR1A1 expressed in Escherichia coli BL21-CodonPlus competent cells using varying concentrations of SNO-CoA as substrate assessed as Vmax at 400 nM by Michaelis-Menten analysis (reference value: 23 umol.min)
[13] = compound: O=C1NC(=O)C2(N1)c1ccccc1-c1ccc(C3CC3)cc12; test: Uncompetitive inhibition of C-terminal 6His-tagged human recombinant SCoR2 AKR1A1 expressed in Escherichia coli BL21-CodonPlus competent cells using varying concentrations of SNO-CoA as substrate assessed as Km at 100 nM by Michaelis-Menten analysis (reference value: 254 uM)
[14] = compound: O=C1NC(=O)C2(N1)c1ccccc1-c1ccc(C3CC3)cc12; test: Uncompetitive inhibition of C-terminal 6His-tagged human recombinant SCoR2 AKR1A1 expressed in Escherichia coli BL21-CodonPlus competent cells using varying concentrations of SNO-CoA as substrate assessed as Vmax at 100 nM by Michaelis-Menten analysis (reference value: 23 umol.min)
[15] = compound: O=C1NC(=O)C2(N1)c1ccccc1-c1ccc(C3CC3)cc12; test: Uncompetitive inhibition of C-terminal 6His-tagged human recombinant SCoR2 AKR1A1 expressed in Escherichia coli BL21-CodonPlus competent cells using varying concentrations of SNO-CoA as substrate assessed as Km at 400 nM by Michaelis-Menten analysis (reference value: 254 uM)

O=C1NC(=O)C2(N1)c1ccc(OCCO)cc1-c1ccc(F)cc12 (stereo not given)
IC50 [1]: 13 nM
Ratio IC50 (Homo sapiens): 0.18
IC50 [2]: 74 nM

O=C(O)COc1cc2c(cc1F)C1(NC(=O)NC1=O)c1cc(F)ccc1-2 (stereo in doubt; 48-1) [listing 1 of 2 here]
IC50 [1]: 27 nM
IC50 [2]: 63 nM

O=C(O)COc1cc2c(cc1F)C1(NC(=O)NC1=O)c1cc(F)ccc1-2 (stereo in doubt; 48-1) [listing 2 of 2 here]
Ratio IC50 (Homo sapiens): 0.43

O=C(O)Cc1c(O)c(F)cc2c1-c1ccc(F)cc1C21NC(=O)NC1=O (stereo in doubt; 47-1) [listing 1 of 2 here]
Ratio IC50 (Homo sapiens): 1.7

O=C1NC(=O)C2(N1)c1cc(F)ccc1-c1ccc(C3CCC3)cc12 (stereo in doubt; 17-1)
Ratio IC50 (Homo sapiens): 1.7

O=C1NC(=O)C2(N1)c1cc(Cl)ccc1-c1ccc(Cl)cc12
IC50 [1]: 56 nM
Ratio IC50 (Homo sapiens): 0.44
IC50 [2]: 127 nM

O=C(O)COc1cc2c(cc1F)C1(NC(=O)NC1=O)c1cc(F)ccc1-2 (stereo in doubt; 48-2) [listing 1 of 2 here]
IC50 [1]: 22 nM
IC50 [2]: 82 nM

O=C1NC(=O)C2(N1)c1cc(F)ccc1-c1ccc(C3CCC3)cc12 (stereo in doubt; 17-2)
Ratio IC50 (Homo sapiens): 0.66

O=C1NC(=O)C2(N1)c1ccccc1-c1c(F)cccc12 (stereo not given)
IC50 [1]: 52 nM
Ratio IC50 (Homo sapiens): 0.63
IC50 [2]: 82 nM

O=C(O)Cc1cc(F)cc2c1-c1ccc(F)cc1C21NC(=O)NC1=O (stereo in doubt; 49-1)
Ratio IC50 (Homo sapiens): 0.53

O=C1NC(=O)C2(N1)c1cc(F)ccc1-c1ccc(F)cc12
Activity (Mus musculus [3]): inactive
inhibition in vivo at 20 mg/kg [4]: 80%
inhibition (Mus musculus [5]): Active
Activity (Mus musculus [6]): inactive
IC50 [1]: 46 nM
Activity (Mus musculus [7]): inactive
Activity (Mus musculus [8]): inactive
IC50 [9]: 27 nM
Ratio IC50 (Homo sapiens): 0.81
inhibition (Mus musculus [10]): Active
IC50 [11]: 45 nM
IC50 [2]: 57 nM

CC(/C=C1\SC(=S)N(CC(=O)O)C1=O)=C\c1ccccc1
IC50 [11]: 325 nM

O=C(O)Cc1c(O)c(F)cc2c1-c1ccc(F)cc1C21NC(=O)NC1=O (stereo in doubt; 47-2) [listing 1 of 2 here]
IC50 [1]: 32 nM
IC50 [2]: 48 nM

O=C(O)Cc1c(O)c(F)cc2c1-c1ccc(F)cc1C21NC(=O)NC1=O (stereo in doubt; 47-2) [listing 2 of 2 here]
Ratio IC50 (Homo sapiens): 0.67

O=C(O)COc1ccc2c(c1)-c1ccc(F)cc1C21NC(=O)NC1=O (stereo not given)
IC50 [1]: 53 nM
Ratio IC50 (Homo sapiens): 1.3
IC50 [2]: 42 nM

O=C1NC(=O)C2(N1)c1cc(F)ccc1-c1cc(OC3COC3)c(F)cc12 (stereo not given)
IC50 [1]: 14 nM
Ratio IC50 (Homo sapiens): 0.48
IC50 [2]: 29 nM

O=C1NC(=O)C2(N1)c1cc(F)ccc1-c1ccc(C3CC3)cc12 (stereo not given)
IC50 [1]: 212 nM
Ratio IC50 (Homo sapiens): 1.7
IC50 [2]: 122 nM

O=C1NC(=O)C2(N1)c1cc(F)ccc1-c1cc(C3CC3)c(F)cc12 (stereo not given)
IC50 [1]: 15 nM
Ratio IC50 (Homo sapiens): 0.21
IC50 [2]: 72 nM

O=C1NC(=O)C2(N1)c1cc(F)ccc1-c1c(-c3cn(C4CCCC4)nn3)cc(F)cc12 (stereo not given)
IC50 [1]: 11 nM
Ratio IC50 (Homo sapiens): 0.17
IC50 [2]: 66 nM

O=C1NC(=O)C2(N1)c1ccccc1-c1ccc(Cl)cc12 (stereo not given)
IC50 [1]: 16 nM
Ratio IC50 (Homo sapiens): 0.3
IC50 [2]: 53 nM

O=C(O)Cc1cc(F)cc2c1-c1ccc(F)cc1C21NC(=O)NC1=O (stereo in doubt; 49-2)
Ratio IC50 (Homo sapiens): 0.26

O=C1NC(=O)C2(N1)c1cc(F)ccc1-c1c(F)cccc12 (stereo not given)
IC50 [1]: 16 nM
Ratio IC50 (Homo sapiens): 0.24
IC50 [2]: 67 nM

O=C1NC(=O)C2(N1)c1cc(F)ccc1-c1ccc(Br)cc12 (stereo not given)
IC50 [1]: 22 nM
Ratio IC50 (Homo sapiens): 0.43
IC50 [2]: 51 nM

O=C(O)Cc1c(O)c(F)cc2c1-c1ccc(F)cc1C21NC(=O)NC1=O (stereo in doubt; 47-1) [listing 2 of 2 here]
IC50 [1]: 42 nM
IC50 [2]: 25 nM

O=C1NC(=O)C2(N1)c1ccc(OCC(=O)N3CCC3)cc1-c1ccc(F)cc12 (stereo not given)
IC50 [1]: 19 nM
Ratio IC50 (Homo sapiens): 0.24
IC50 [2]: 80 nM

O=C(O)COc1cc2c(cc1F)C1(NC(=O)NC1=O)c1cc(F)ccc1-2 (stereo in doubt; 48-2) [listing 2 of 2 here]
Ratio IC50 (Homo sapiens): 0.27

COc1ccc2c(c1)-c1ccc(F)cc1C21NC(=O)NC1=O (stereo not given)
IC50 [1]: 16 nM
Ratio IC50 (Homo sapiens): 0.24
IC50 [2]: 68 nM

O=C1NC(=O)C2(N1)c1cc(F)ccc1-c1c(OCC(=O)N3CCC3)cc(F)cc12 (stereo not given)
IC50 [1]: 18 nM
Ratio IC50 (Homo sapiens): 0.31
IC50 [2]: 59 nM

B1: Aldo-keto reductase family 1 member A1 (Homo sapiens), P14550 (protein)
chain: T2 sequence (P14550 whole entry)
Vmax [12]: 4.5 µmol·min
Km [13]: 199 µM
Vmax [14]: 13 µmol·min
Km [15]: 98 µM
